Activity calls are given as the source filed them. No cut-off for these calls is given here.
Assays:
KB = experiment: Cytotoxicity against human KB cells after 2 hrs by methylene blue staining-based spectrophotometric analysis; assay type: functional, cell-based
A549 [1] = experiment: Cytotoxicity against human A549 cells after 2 hrs by methylene blue staining-based spectrophotometric analysis; assay type: functional, cell-based; settings: A549, 2 h
SK-BR-3 = experiment: Cytotoxicity against human SKBR3 cells after 2 hrs by methylene blue staining-based spectrophotometric analysis; assay type: functional, cell-based; settings: SK-BR-3, 2 h
[2] = Cytotoxicity against human KBVIN cells overexpressing P-gp after 2 hrs by methylene blue staining-based spectrophotometric analysis; assay type: functional, cell-based
DU-145 = experiment: Cytotoxicity against human DU145 cells after 2 hrs by methylene blue staining-based spectrophotometric analysis; assay type: functional, cell-based; settings: DU-145, 2 h
A549 [3] = experiment: Cytotoxicity against human A549 cells assessed as cell viability after 48 hrs by SRB assay; assay type: functional, cell-based; settings: A549, 48 h
HCT-8 = experiment: Cytotoxicity against human HCT8 cells after 2 hrs by methylene blue staining-based spectrophotometric analysis; assay type: functional, cell-based; settings: HCT-8, 2 h
[4] = Cytotoxicity against human PC9IR cells assessed as cell viability after 48 hrs by SRB assay; assay type: functional, cell-based
Summary of the method: (§1)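 Human NSCLC lines (CL1-0, CL1-5, PC9, PC9IR) exposed to increasing compound concentrations for 48 h. Growth read by sulforhodamine B (SRB) staining, with IC50 in nM taken from the dose-response.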

PC-9 = experiment: Cytotoxicity against human PC9 cells assessed as cell viability after 48 hrs by SRB assay; assay type: functional, cell-based; settings: PC-9, 48 h; summary of the method: as §1
MRC5 = experiment: Cytotoxicity against human MRC5 cells assessed as cell viability after 48 hrs by SRB assay; assay type: functional, cell-based; settings: MRC5, 48 h
[5] = Cytotoxicity against human CL1-5 cells assessed as cell viability after 48 hrs by SRB assay; assay type: functional, cell-based; settings: CL1-5, 48 h; summary of the method: as §1
A549 [6] = experiment: Downregulation of cyclin D protein expression in human A549 cells at 3.6 to 100 nM after 48 hrs by Western blot analysis; assay type: functional, cell-based
[7] = Cytotoxicity against human CL1-0 cells assessed as cell viability after 48 hrs by SRB assay; assay type: functional, cell-based; settings: CL1-0, 48 h; summary of the method: as §1
A549 [8] = experiment: Downregulation of HSP90 protein expression in human A549 cells at 3.6 to 100 nM after 48 hrs by Western blot analysis; assay type: functional, cell-based
Summary of the method: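 A549 cells treated with graded compound concentrations for 48 h. Whole-cell extracts were immunoblotted with antibody against HSP90.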

A549 [9] = experiment: Downregulation of beta-catenin protein expression in human A549 cells at 3.6 to 100 nM after 48 hrs by Western blot analysis

| SMILES | IC50 (KB) | IC50 (A549 [1]) | IC50 [2] | IC50 (DU-145) | further results |
| --- | --- | --- | --- | --- | --- |
| COc1ccc2c3c(c4cc(OC)c(OC)cc4c2c1)C[C@H]1CC[C@H](O)CN1C3 | 2250 nM | 2510 nM | 3070 nM | 2250 nM | IC50 (SK-BR-3): 6440 nM |
| COc1ccc2c3c(c4cc(OC)c(OC)cc4c2c1)C[C@H]1C[C@H](O)[C@@H](O)CN1C3 | 840 nM | 550 nM | 2170 nM | 600 nM |  |
| COc1ccc2c3c(c4cc(OC)c(OC)cc4c2c1)C[C@H]1[C@H](O)CCN1C3 | 500 nM | 270 nM | 640 nM | 850 nM |  |
| COc1ccc2c3c(c4cc(OC)c(OC)cc4c2c1)C[C@H]1[C@@H](O)CCCN1C3 | 25 nM | 10 nM | 25 nM | 33 nM |  |
| COc1ccc2c3c(c4cc(OC)c(OC)cc4c2c1)C[C@H]1CC(=O)CCN1C3 | 50 nM | 28 nM | 43 nM | 45 nM |  |
| COc1ccc2c3c(c4cc(OC)c(OC)cc4c2c1)C[C@H]1C[C@@H](O)CCN1C3 | 43 nM | 72 nM | 78 nM | 59 nM | IC50 (SK-BR-3): 295 nM |
| COc1ccc2c3c(c4cc(OC)c(OC)cc4c2c1)C[C@H]1C[C@@H](OC)CCN1C3 | 5240 nM | 7110 nM | 3690 nM | 3570 nM |  |
| COc1ccc2c3c(c4cc(OC)c(OC)cc4c2c1)C[C@H]1C[C@@H](O)[C@H](O)CN1C3 | 17500 nM | 14500 nM | 12600 nM | 1710 nM |  |
| COc1ccc2c3c(c4cc(OC)c(OC)cc4c2c1)C[C@H]1CC[C@@H](O)CN1C3 | 33 nM | 82 nM | 45 nM | 66 nM | IC50 (SK-BR-3): 348 nM |
| COc1ccc2c3c(c4cc(OC)c(OC)cc4c2c1)C[C@H]1CCCCN1C3 [CRYPTOPLEURINE] | 1.51 nM | 1.38 nM |  | 1.59 nM | IC50 (A549 [3]): 1.9 nM; IC50 (HCT-8): 1.91 nM; IC50 [4]: 6.8 nM; IC50 (PC-9): 5.5 nM; IC50 (MRC5): 14 nM; IC50 [5]: 1.8 nM; Activity (A549 [6]): Active; IC50 [7]: 5 nM; Activity (A549 [8]): Active; Activity (A549 [9]): Active |
| COc1ccc2c3c(c4cc(OC)c(OC)cc4c2c1)C[C@H]1CCCN1C3 [(-)-ANTOFINE] |  |  | 25 nM |  |  |

Source: ChEMBL document CHEMBL2163271, “Antitumor agents 295. E-ring hydroxylated antofine and cryptopleurine analogues as antiproliferative agents: design, synthesis, and mechanistic studies” (J Med Chem, 2012)
